Each structure is given as a SMILES string. In brackets after ≈: the same amount, converted by molar mass.

Experimental findings from ChEMBL document CHEMBL1770123, “SPF32629A and SPF32629B: enantioselective synthesis, determination of absolute configuration, cytotoxicity and antibacterial evaluation” (Eur J Med Chem, 2011) are described below.

For assay [1], the system named is Staphylococcus aureus. As to the kind of experiment: Antimicrobial activity against methicillin-resistant Staphylococcus aureus strain 2 TB4G at 1000 ug/disc after 24 hrs by disc diffusion method. Format: functional. To be noted: read-out: DIZ. The method in brief:
(§1)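 Disc diffusion on 2.4% Mueller-Hinton agar inoculated with the strain. Paper discs 6 mm across were loaded with test compound and placed on the agar. Plates were incubated at 37 °C for 24 h. Read-out was the diameter of the inhibition zone in mm.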

The test system of assay [2] is A549. Put plainly: Cytotoxicity against human A549 cells assessed as cell death at 5 ug after 48 hrs by MTT assay. Format: functional. The method in brief:
(§2)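 A549 cells were grown in DMEM with 2 mmol L-glutamine, 10% FBS, penicillin (50 IU/mL) and streptomycin, at 37 °C and 5% CO2. 1×10^4 cells/well were plated and treated 24 h later with compound diluted in medium for 48 h. Controls were DMSO-matched and untreated wells. MTT 0.4 mg/mL in PBS was added for 4 h in the dark, then DMSO for 4 h. A540 was read and reported as % live cells relative to untreated.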

Assay [3] has as its system Escherichia coli. Put plainly: Antimicrobial activity against Escherichia coli after 24 hrs by microdilution method. Format: functional. An outline of the steps: (§3)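 Growth was judged by turbidity, and the MIC was taken as the minimum concentration giving the lowest growth. Amikacin served as reference.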
For assay [4], the system named is Staphylococcus aureus. Put plainly: Antimicrobial activity against Staphylococcus aureus after 24 hrs by microdilution method. The assay is classed as functional. An outline of the steps:
as §3

Assay [5] has as its system Staphylococcus aureus. Put plainly: Antimicrobial activity against methicillin-resistant Staphylococcus aureus strain 4 TB5G at 1000 ug/disc after 24 hrs by disc diffusion method. Format: functional. To be noted: read-out: DIZ. An outline of the steps:
as §1

Assay [6] concerns Staphylococcus aureus. As to the kind of experiment: Antimicrobial activity against Staphylococcus aureus at 1000 ug/disc after 24 hrs by disc diffusion method. Format: functional. The note with it: read-out: DIZ.
The test system of assay [7] is A549. Put plainly: Cytotoxicity against human A549 cells assessed as cell death at 2 ug after 48 hrs by MTT assay. The assay is classed as functional. The method in brief: as §2
Assay [8] has as its system Klebsiella pneumoniae. As to the kind of experiment: Antimicrobial activity against Klebsiella pneumoniae after 24 hrs by microdilution method. The assay is classed as functional. An outline of the steps:
as §3

The subject of assay [9] is Salmonella typhimurium. Put plainly: Antimicrobial activity against Salmonella Typhimurium at 500 ug/disc after 24 hrs by disc diffusion method. The assay is classed as functional, Salmonella enterica subsp. enterica serovar Typhimurium. The note with it: Salmonella enterica, read-out: DIZ.
In assay [10] the test system is Bacillus subtilis. As to the kind of experiment: Antimicrobial activity against Bacillus subtilis at 500 ug/disc after 24 hrs by disc diffusion method. The assay is classed as functional. To be noted: read-out: DIZ.
Assay [11] relates to Staphylococcus aureus. As to the kind of experiment: Antimicrobial activity against Staphylococcus aureus at 500 ug/disc after 24 hrs by disc diffusion method. The assay is classed as functional. To be noted: read-out: DIZ. An outline of the steps:
as §1

The test system of assay [12] is Staphylococcus aureus. Put plainly: Antimicrobial activity against methicillin-resistant Staphylococcus aureus strain 1 TB3G at 500 ug/disc after 24 hrs by disc diffusion method. Format: functional. To be noted: read-out: DIZ. An outline of the steps: as §1
Assay [13] deals with Staphylococcus aureus. As to the kind of experiment: Antimicrobial activity against methicillin-resistant Staphylococcus aureus strain 2 TB4G at 500 ug/disc after 24 hrs by disc diffusion method. Format: functional. To be noted: read-out: DIZ. The method in brief: as §1
For assay [14], the system named is Staphylococcus aureus. As to the kind of experiment: Antimicrobial activity against methicillin-resistant Staphylococcus aureus strain 2 TB4G after 24 hrs by microdilution method. The assay is classed as functional. An outline of the steps: (§4)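 Growth was judged by turbidity. The MIC was taken as the lowest concentration giving the lowest growth.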
Assay [15] relates to Listeria monocytogenes. As to the kind of experiment: Antimicrobial activity against Listeria monocytogenes at 500 ug/disc after 24 hrs by disc diffusion method. Format: functional. The note with it: read-out: DIZ.
For assay [16], the system named is Klebsiella pneumoniae. Put plainly: Antimicrobial activity against Klebsiella pneumoniae at 1000 ug/disc after 24 hrs by disc diffusion method. Format: functional. To be noted: read-out: DIZ.
For assay [17], the system named is Bacillus subtilis. As to the kind of experiment: Antimicrobial activity against Bacillus subtilis after 24 hrs by microdilution method. Format: functional. The method in brief: as §3
The subject of assay [18] is Escherichia coli. Put plainly: Antimicrobial activity against Escherichia coli at 500 ug/disc after 24 hrs by disc diffusion method. The assay is classed as functional. The note with it: read-out: DIZ.
The test system of assay [19] is Klebsiella pneumoniae. Put plainly: Antimicrobial activity against Klebsiella pneumoniae at 500 ug/disc after 24 hrs by disc diffusion method. Format: functional. The note with it: read-out: DIZ.
In assay [20] the test system is Salmonella typhimurium. Put plainly: Antimicrobial activity against Salmonella Typhimurium at 1000 ug/disc after 24 hrs by disc diffusion method. The assay is classed as functional, Salmonella enterica subsp. enterica serovar Typhimurium. The note with it: Salmonella enterica, read-out: DIZ.
The test system of assay [21] is Staphylococcus aureus. As to the kind of experiment: Antimicrobial activity against methicillin-resistant Staphylococcus aureus strain 1 TB3G at 1000 ug/disc after 24 hrs by disc diffusion method. The assay is classed as functional. To be noted: read-out: DIZ. An outline of the steps: as §1
Assay [22] deals with Listeria monocytogenes. Put plainly: Antimicrobial activity against Listeria monocytogenes after 24 hrs by microdilution method. Format: functional. The method in brief: as §3
In assay [23] the test system is A549. As to the kind of experiment: Cytotoxicity against human A549 cells assessed as cell death at 1 ug after 48 hrs by MTT assay. Format: functional. An outline of the steps:
as §2

Assay [24] relates to Salmonella typhimurium. Put plainly: Antimicrobial activity against Salmonella Typhimurium after 24 hrs by microdilution method. Format: functional, Salmonella enterica subsp. enterica serovar Typhimurium. The note with it: Salmonella enterica. The method in brief:
as §3

Assay [25] has as its system Staphylococcus aureus. Put plainly: Antimicrobial activity against methicillin-resistant Staphylococcus aureus strain 4 TB5G at 500 ug/disc after 24 hrs by disc diffusion method. To be noted: read-out: DIZ. Format: functional. An outline of the steps:
as §1

The subject of assay [26] is Listeria monocytogenes. As to the kind of experiment: Antimicrobial activity against Listeria monocytogenes at 1000 ug/disc after 24 hrs by disc diffusion method. Format: functional. To be noted: read-out: DIZ.
The subject of assay [27] is A549. As to the kind of experiment: Cytotoxicity against human A549 cells assessed as cell death at 25 ug after 48 hrs by MTT assay. The assay is classed as functional. An outline of the steps: as §2
The subject of assay [28] is A549. Put plainly: Cytotoxicity against human A549 cells after 48 hrs by MTT assay. The assay is classed as functional, cell-based. The note with it: A549, 48 h. The method in brief: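 A549 cells were kept in DMEM with 2 mM L-glutamine, 10% FBS, penicillin 50 IU/mL and streptomycin at 37 °C under 5% CO2. 1×10^4 cells per well were treated 24 h after seeding with compounds diluted in medium for 48 h. MTT (0.4 mg/mL in PBS) was added for 4 h in the dark, formazan was dissolved in DMSO for 4 h and absorbance read at 540 nm. Viability was expressed as % of untreated cells, and IC50 was derived.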

Assay [29] relates to A549. Put plainly: Cytotoxicity against human A549 cells assessed as cell death at 10 ug after 48 hrs by MTT assay. The assay is classed as functional. An outline of the steps:
as §2

In assay [30] the test system is Staphylococcus aureus. As to the kind of experiment: Antimicrobial activity against methicillin-resistant Staphylococcus aureus strain 4 TB5G after 24 hrs by microdilution method. The assay is classed as functional. An outline of the steps:
as §4

The test system of assay [31] is Staphylococcus aureus. As to the kind of experiment: Antimicrobial activity against methicillin-resistant Staphylococcus aureus strain 1 TB3G after 24 hrs by microdilution method. The assay is classed as functional. An outline of the steps:
as §4

Assay [32] deals with Escherichia coli. Put plainly: Antimicrobial activity against Escherichia coli at 1000 ug/disc after 24 hrs by disc diffusion method. The note with it: read-out: DIZ. The assay is classed as functional.
The test system of assay [33] is Bacillus subtilis. As to the kind of experiment: Antimicrobial activity against Bacillus subtilis at 1000 ug/disc after 24 hrs by disc diffusion method. The note with it: read-out: DIZ. Format: functional.
For assay [34], the system named is Staphylococcus epidermidis. Put plainly: Antimicrobial activity against Staphylococcus epidermidis after 24 hrs by microdilution method. The assay is classed as functional. The method in brief: as §3
For assay [35], the system named is Staphylococcus epidermidis. Put plainly: Antimicrobial activity against Staphylococcus epidermidis at 500 ug/disc after 24 hrs by disc diffusion method. The assay is classed as functional. To be noted: read-out: DIZ.
Assay [36] concerns Staphylococcus epidermidis. As to the kind of experiment: Antimicrobial activity against Staphylococcus epidermidis at 1000 ug/disc after 24 hrs by disc diffusion method. Format: functional. The note with it: read-out: DIZ.

For `CC(C)CC(=O)O[C@H](c1ccccc1)c1cc(O)c(C(=O)O)c(=O)[nH]1`, the zone of inhibition at 1000 µg/disc came to 10 mm in the assay on Staphylococcus aureus [1]; 11 mm with Staphylococcus aureus [5]; 18 mm with Staphylococcus aureus [6]; 20 mm in the assay on Klebsiella pneumoniae [16]; 20 mm with Salmonella typhimurium [20]; 13 mm in the assay on Staphylococcus aureus [21]. For the same molecule, the zone of inhibition at 1000 µg/disc was 15 mm in the assay with Listeria monocytogenes [26], 18 mm with Escherichia coli [32], 15 mm in the assay on Bacillus subtilis [33] and 20 mm in [36]. Besides, the Activity is listed as 44.92% in the assay with A549 [2]; 30.76% in the assay on A549 [7]; 10.46% in the assay on A549 [23]; 78.76% in the assay on A549 [27]; 77.84% in the assay with A549 [29]. The MIC in the assay on Escherichia coli [3] was 50 µg/mL (≈ 145 µM); against Staphylococcus aureus [4], more than 100 µg/mL; with Klebsiella pneumoniae [8], more than 100 µg/mL; in the assay on Staphylococcus aureus [14], more than 100 µg/mL; against Bacillus subtilis [17], 100 µg/mL (≈ 290 µM); with Listeria monocytogenes [22] it was 100 µg/mL (≈ 290 µM). In addition, the MIC in the assay on Salmonella typhimurium [24] was more than 100 µg/mL; in the assay on Staphylococcus aureus [30], more than 100 µg/mL; in the assay with Staphylococcus aureus [31], more than 100 µg/mL; in [34], 25 µg/mL (≈ 72.4 µM). Moreover, the zone of inhibition at 500 µg/disc with Salmonella typhimurium [9] is 9 mm; in the assay with Bacillus subtilis [10] it was 8 mm; with Staphylococcus aureus [11], 11 mm; in the assay on Staphylococcus aureus [12], 7 mm; in the assay with Staphylococcus aureus [13], 6 mm; in the assay with Listeria monocytogenes [15] it was 7 mm. Moreover, the zone of inhibition at 500 µg/disc with Escherichia coli [18] was 10 mm; with Klebsiella pneumoniae [19] it was 9 mm; in the assay with Staphylococcus aureus [25], 5 mm; in assay [35], 12 mm. The molecule further came in with an IC50 in the assay on A549 [28] of 8 µM.

With `COc1cc([C@@H]2c3cc4c(cc3[C@@H](O[C@@H]3O[C@@H]5CO[C@@H](C)O[C@H]5[C@H](O)[C@H]3O)[C@H]3COC(=O)[C@H]23)OCO4)cc(OC)c1O` [ETOPOSIDE], the Activity in the assay with A549 [2] is 25.91%; in the assay on A549 [7], 9.12%; in the assay on A549 [23], 5.54%; with A549 [27] it was 69.48%; with A549 [29] it was 55.33%. The molecule further gave an IC50 in the assay with A549 [28] of 11 µM.
